Among the data in ChEMBL document CHEMBL4190362, “Synthesis, biological evaluation and quantitative structure-active relationships of 1,3-thiazolidin-4-one derivatives. A promising chemical scaffold endowed with high antifungal potency and low cytotoxicity” (Eur J Med Chem, 2017) are MIC values, retold here.

SMILES strings stand for the structures.

By MIC is commonly meant the least concentration at which growth counts as inhibited.

One test relates to Staphylococcus aureus. As to the kind of experiment: Antibacterial activity against Staphylococcus aureus assessed as inhibition of microbial growth incubated for 18 to 22 hrs by broth microdilution method. It counts as functional. An outline of the steps: (§1)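 Broth microdilution in Mueller-Hinton II broth following NCCLS recommendations; compounds dissolved in DMSO.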
For orientation: In broth dilution the organism is exposed to a series of concentrations in liquid medium.

Another test deals with Staphylococcus warneri. As to the kind of experiment: Antibacterial activity against Staphylococcus warneri assessed as inhibition of microbial growth incubated for 18 to 22 hrs by broth microdilution method. The class given is functional. An outline of the steps: as §1
Another test has as its system Enterococcus faecalis. Kind of test: Antibacterial activity against Streptococcus faecalis assessed as inhibition of microbial growth incubated for 18 to 22 hrs by broth microdilution method. The class given is functional. An outline of the steps:
as §1

A further test has as its system Escherichia coli. Kind of test: Antibacterial activity against Escherichia coli assessed as inhibition of microbial growth incubated for 18 to 22 hrs by broth microdilution method. The class given is functional. In outline:
as §1

The next test deals with Proteus mirabilis. As to the kind of experiment: Antibacterial activity against Proteus mirabilis assessed as inhibition of microbial growth incubated for 18 to 22 hrs by broth microdilution method. The class given is functional. An outline of the steps:
as §1

The test system of the next test is Enterobacter. Kind of test: Antibacterial activity against Enterobacter spp. assessed as inhibition of microbial growth incubated for 18 to 22 hrs by broth microdilution method. The class given is functional. In outline: as §1
In a further test the test system is Klebsiella oxytoca. Kind of test: Antibacterial activity against Klebsiella oxytoca assessed as inhibition of microbial growth incubated for 18 to 22 hrs by broth microdilution method. It counts as functional. An outline of the steps: as §1
For the next test, the system named is Candida albicans. As to the kind of experiment: Antifungal activity against Candida albicans clinical isolates assessed as inhibition of microbial growth incubated for 24 hrs by broth microdilution method. It counts as functional. In outline: (§2)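 Twenty-two clinical Candida isolates (8 C. albicans, 4 C. glabrata, 3 C. tropicalis, 3 C. krusei, 2 C. parapsilosis, 2 C. sake) were identified by colony morphology and biochemistry and subcultured at 35 °C for purity. Compounds were dissolved in DMSO and tested by broth microdilution in Sabouraud dextrose broth per NCCLS/CLSI/EUCAST guidance. Values are geometric mean MIC per species (µg/mL).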

The next test deals with Nakaseomyces glabratus. Kind of test: Antifungal activity against Candida glabrata clinical isolates assessed as inhibition of microbial growth incubated for 24 hrs by broth microdilution method. It counts as functional. In outline:
as §2

The subject of the next test is Candida tropicalis. Kind of test: Antifungal activity against Candida tropicalis clinical isolates assessed as inhibition of microbial growth incubated for 24 hrs by broth microdilution method. The class given is functional. An outline of the steps:
as §2

The subject of the next test is Pichia kudriavzevii. Kind of test: Antifungal activity against Candida krusei clinical isolates assessed as inhibition of microbial growth incubated for 24 hrs by broth microdilution method. The class given is functional. In outline: as §2
The next test relates to Candida parapsilosis. As to the kind of experiment: Antifungal activity against Candida parapsilosis clinical isolates assessed as inhibition of microbial growth incubated for 24 hrs by broth microdilution method. It counts as functional. Conditions: Lodderomyces parapsilosis. An outline of the steps:
as §2

The subject of a further test is [Candida] sake. Kind of test: Antifungal activity against Candida sake clinical isolates assessed as inhibition of microbial growth incubated for 24 hrs by broth microdilution method. Conditions: Fermentozyma sake. It counts as functional. In outline:
as §2

Test [1] relates to Streptococcus alpha-hemolyticus (Streptococcus sp.). Kind of test: Antibacterial activity against Streptococcus Streptococcus alpha hemolyticus assessed as inhibition of microbial growth incubated for 18 to 22 hrs by broth microdilution method.

As for `C/C(=N/N=C1\NC(=O)CS1)c1ccco1`, the MIC in the test with Staphylococcus aureus, with Staphylococcus warneri, with Enterococcus faecalis, in the test with Escherichia coli, in the test on Proteus mirabilis and in the test with Enterobacter was ≥ 256 µg/mL in each case. The MIC is ≥ 256 µg/mL in the test with Klebsiella oxytoca; 2 µg/mL in the test with Candida albicans; 2 µg/mL in the test with Nakaseomyces glabratus; 2 µg/mL with Candida tropicalis; 2 µg/mL with Pichia kudriavzevii; 2 µg/mL with Candida parapsilosis. Besides, the figures for the MIC in [Candida] sake and in test [1] were 2 µg/mL and ≥ 256 µg/mL, respectively.

Turning to `O=C1CS/C(=N/N=C\c2cccs2)N1`, the MIC in the test on Staphylococcus aureus, in the test on Staphylococcus warneri, in the test with Enterococcus faecalis, with Escherichia coli, with Proteus mirabilis and in the test on Enterobacter was ≥ 256 µg/mL each time. The MIC with Klebsiella oxytoca was ≥ 256 µg/mL; in the test with Candida albicans it was 256 µg/mL; in the test with Nakaseomyces glabratus, 256 µg/mL; in the test on Candida tropicalis, 256 µg/mL; in the test with Pichia kudriavzevii, 256 µg/mL; in the test on Candida parapsilosis it was 256 µg/mL. In addition, the minimum inhibitory concentration (MIC) in test [Candida] sake is 256 µg/mL; in [1], ≥ 256 µg/mL.

For `C/C(=N/N=C1\NC(=O)CS1)c1ccccc1`, the MIC with Staphylococcus aureus, in the test on Staphylococcus warneri, in the test with Enterococcus faecalis, with Escherichia coli, with Proteus mirabilis and with Enterobacter was ≥ 256 µg/mL throughout. The MIC was ≥ 256 µg/mL in the test on Klebsiella oxytoca; 2 µg/mL in the test with Candida albicans; 2 µg/mL in the test on Nakaseomyces glabratus; 16 µg/mL in the test with Candida tropicalis; 8 µg/mL with Pichia kudriavzevii; 16 µg/mL with Candida parapsilosis. In addition, the figures for the MIC in [Candida] sake and in [1] were 16 µg/mL and ≥ 256 µg/mL, respectively.

For `O=C1CS/C(=N/N=C\c2cccnc2)N1`, the minimal inhibitory concentration (MIC) in the test with Staphylococcus aureus, in the test with Staphylococcus warneri, in the test with Enterococcus faecalis, in the test with Escherichia coli, with Proteus mirabilis and in the test with Enterobacter was ≥ 256 µg/mL each time. The MIC with Klebsiella oxytoca is ≥ 256 µg/mL; with Candida albicans, 8 µg/mL; with Nakaseomyces glabratus, 8 µg/mL; in the test with Candida tropicalis, 16 µg/mL; in the test with Pichia kudriavzevii, 16 µg/mL; in the test on Candida parapsilosis, 16 µg/mL. The MIC in test [Candida] sake was 16 µg/mL; in test [1], ≥ 256 µg/mL.

Take `O=C1CS/C(=N/N=C\c2ccccc2[N+](=O)[O-])N1`: the minimal inhibitory concentration (MIC) with Staphylococcus aureus, in the test on Staphylococcus warneri, in the test on Enterococcus faecalis, with Escherichia coli, with Proteus mirabilis and with Enterobacter was ≥ 256 µg/mL each time. Besides, the MIC in the test with Klebsiella oxytoca was ≥ 256 µg/mL; with Candida albicans, 16 µg/mL; in the test on Nakaseomyces glabratus, 8 µg/mL; in the test with Candida tropicalis it was 4 µg/mL; in the test on Pichia kudriavzevii, 16 µg/mL; in the test on Candida parapsilosis it was 128 µg/mL. For the same compound, the MIC in test [Candida] sake was 8 µg/mL; in test [1] it was ≥ 256 µg/mL.

On to `C/C(=N/N=C1\NC(=O)CS1)c1cccc([N+](=O)[O-])c1`, for which the minimal inhibitory concentration (MIC) in the test with Staphylococcus aureus, with Staphylococcus warneri, in the test with Enterococcus faecalis, in the test with Escherichia coli, in the test with Proteus mirabilis and with Enterobacter was ≥ 256 µg/mL each time. The MIC with Klebsiella oxytoca was ≥ 256 µg/mL; in the test with Candida albicans it was 2 µg/mL; with Nakaseomyces glabratus it was 4 µg/mL; in the test on Candida tropicalis it was 2 µg/mL; in the test on Pichia kudriavzevii, 4 µg/mL; in the test on Candida parapsilosis it was 2 µg/mL. Moreover, the MIC in [Candida] sake was 2 µg/mL; in test [1] it was ≥ 256 µg/mL.

Take `O=C1CS/C(=N/N=C\c2ccccn2)N1`: the MIC in the test with Staphylococcus aureus, in the test with Staphylococcus warneri, in the test with Enterococcus faecalis, in the test on Escherichia coli, with Proteus mirabilis and in the test on Enterobacter was ≥ 256 µg/mL in each case. Also, the MIC in the test on Klebsiella oxytoca was ≥ 256 µg/mL; in the test with Candida albicans, 2 µg/mL; in the test on Nakaseomyces glabratus, 8 µg/mL; with Candida tropicalis it was 2 µg/mL; in the test with Pichia kudriavzevii it was 4 µg/mL; in the test with Candida parapsilosis it was 2 µg/mL. Besides, the minimum inhibitory concentration (MIC) in test [Candida] sake is 2 µg/mL; in [1] it was ≥ 256 µg/mL.

As to `O=C1CS/C(=N/N=C\c2cccc([N+](=O)[O-])c2)N1`, the MIC in the test on Staphylococcus aureus, in the test on Staphylococcus warneri, with Enterococcus faecalis, with Escherichia coli, in the test on Proteus mirabilis and in the test with Enterobacter was ≥ 256 µg/mL throughout. Besides, the MIC is ≥ 256 µg/mL with Klebsiella oxytoca; 16 µg/mL in the test with Candida albicans; 8 µg/mL with Nakaseomyces glabratus; 16 µg/mL with Candida tropicalis; 8 µg/mL in the test on Pichia kudriavzevii; 4 µg/mL with Candida parapsilosis. In addition, the figures for the MIC in [Candida] sake and in [1] were 8 µg/mL and ≥ 256 µg/mL, respectively.

Consider `O=C1CS/C(=N/N=C\c2ccc([N+](=O)[O-])cc2)N1`, for which the MIC in the test with Staphylococcus aureus, with Staphylococcus warneri, in the test with Enterococcus faecalis, in the test with Escherichia coli, in the test with Proteus mirabilis and with Enterobacter was ≥ 256 µg/mL in each case. For the same compound, the MIC in the test with Klebsiella oxytoca is ≥ 256 µg/mL; with Candida albicans, 16 µg/mL; with Nakaseomyces glabratus, 8 µg/mL; in the test on Candida tropicalis, 4 µg/mL; in the test with Pichia kudriavzevii, 8 µg/mL; in the test on Candida parapsilosis, 4 µg/mL. In addition, the values for the MIC in test [Candida] sake and in test [1] were 8 µg/mL and ≥ 256 µg/mL, respectively.

Regarding `C/C(=N/N=C1\NC(=O)CS1)c1ccc(Cl)s1`, the MIC in the test on Staphylococcus aureus, in the test with Staphylococcus warneri, in the test on Enterococcus faecalis, with Escherichia coli, in the test on Proteus mirabilis and with Enterobacter was ≥ 256 µg/mL throughout. The MIC with Klebsiella oxytoca is ≥ 256 µg/mL; in the test on Candida albicans, 8 µg/mL; in the test on Nakaseomyces glabratus, 8 µg/mL; in the test on Candida tropicalis it was 8 µg/mL; in the test on Pichia kudriavzevii, 16 µg/mL; in the test on Candida parapsilosis it was 8 µg/mL. Besides, the MIC in test [Candida] sake was 16 µg/mL; in test [1], ≥ 256 µg/mL.

As to `C/C(=N/N=C1\NC(=O)CS1)c1ccc([N+](=O)[O-])cc1`, the MIC in the test on Staphylococcus aureus, in the test on Staphylococcus warneri, in the test with Enterococcus faecalis, in the test on Escherichia coli, in the test with Proteus mirabilis and with Enterobacter was ≥ 256 µg/mL throughout. Also, the MIC is ≥ 256 µg/mL with Klebsiella oxytoca; 4 µg/mL with Candida albicans; 8 µg/mL in the test on Nakaseomyces glabratus; 8 µg/mL with Candida tropicalis; 4 µg/mL in the test on Pichia kudriavzevii; 16 µg/mL with Candida parapsilosis. For the same compound, the minimum inhibitory concentration (MIC) in test [Candida] sake was 16 µg/mL; in test [1], ≥ 256 µg/mL.

As to `CC1=C(/C=N\N=C2/NC(=O)CS2)C(C)(C)CC=C1`, the MIC in the test with Staphylococcus aureus, with Staphylococcus warneri, in the test with Enterococcus faecalis, with Escherichia coli, in the test on Proteus mirabilis and with Enterobacter was ≥ 256 µg/mL in each case. Further, the MIC was ≥ 256 µg/mL in the test with Klebsiella oxytoca; 2 µg/mL in the test with Candida albicans; 2 µg/mL in the test with Nakaseomyces glabratus; 16 µg/mL with Candida tropicalis; 2 µg/mL with Pichia kudriavzevii; 16 µg/mL in the test with Candida parapsilosis. Also, the figures for the MIC in test [Candida] sake and in [1] were 2 µg/mL and ≥ 256 µg/mL, respectively.

Regarding `C/C(=N/N=C1\NC(=O)CS1)c1ccsc1`, the minimum inhibitory concentration (MIC) in the test on Staphylococcus aureus, in the test on Staphylococcus warneri, with Enterococcus faecalis, in the test with Escherichia coli, in the test on Proteus mirabilis and in the test on Enterobacter was ≥ 256 µg/mL each time. The MIC was ≥ 256 µg/mL with Klebsiella oxytoca; 8 µg/mL in the test with Candida albicans; 8 µg/mL with Nakaseomyces glabratus; 8 µg/mL with Candida tropicalis; 16 µg/mL with Pichia kudriavzevii; 8 µg/mL in the test with Candida parapsilosis. Further, the MIC is 16 µg/mL in test [Candida] sake and ≥ 256 µg/mL in test [1].

Regarding `O=C1CS/C(=N/N=C\c2ccccc2)N1`, the MIC in the test with Staphylococcus aureus, in the test with Staphylococcus warneri, in the test on Enterococcus faecalis, with Escherichia coli, in the test with Proteus mirabilis and with Enterobacter was ≥ 256 µg/mL throughout. Moreover, the MIC in the test on Klebsiella oxytoca is ≥ 256 µg/mL; with Candida albicans, 4 µg/mL; in the test with Nakaseomyces glabratus, 8 µg/mL; in the test with Candida tropicalis, 4 µg/mL; with Pichia kudriavzevii, 16 µg/mL; in the test with Candida parapsilosis it was 128 µg/mL. The MIC was 2 µg/mL in [Candida] sake and ≥ 256 µg/mL in test [1].

As for `C/C(=N/N=C1\NC(=O)CS1)c1ccccc1[N+](=O)[O-]`, the MIC in the test with Staphylococcus aureus, in the test on Staphylococcus warneri, with Enterococcus faecalis, in the test with Escherichia coli, with Proteus mirabilis and in the test with Enterobacter was ≥ 256 µg/mL in each case. The MIC was ≥ 256 µg/mL with Klebsiella oxytoca; 2 µg/mL with Candida albicans; 2 µg/mL with Nakaseomyces glabratus; 2 µg/mL in the test with Candida tropicalis; 8 µg/mL with Pichia kudriavzevii; 2 µg/mL with Candida parapsilosis. Besides, the figures for the MIC in test [Candida] sake and in test [1] were 2 µg/mL and ≥ 256 µg/mL, respectively.
